Experimental data published in PubChem BioAssay.
Values without a mark were called inactive. Records with an inconclusive call do not appear. Calls of active or inactive are those of the source.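 How the source made its calls, unless noted: active means RAM network inhibition above 8.4% in each of two replicates, 3 SD over the compound average; inconclusive means above 8.4% inhibition in only one replicate; inactive means 8.4% inhibition or less in each replicate.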

Key:
[1] = OD615 S. cerevisiae growth inhibition, permissive medium, pilot counter-assay, permissive growth control for S. cerevisiae lifespan shortening project (AID 705;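 active means growth inhibition above 25% in both replicates, a cutoff set 3 SD above the mean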); conditions: OD615, 24 h, at 10 µM, active compounds read high
How it was run: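 Material: engineered DeaD yeast; compound dosing: one dose 10 µM, DMSO 0.25% final; measure: yeast growth inhibition indicated by reduced 24 h OD615; detection: OD615 turbidity read; incubation: cells pre-grown 4 h, then 24 h compound exposure, 30 °C humidified; medium: permissive synthetic complete medium with raffinose and galactose carbon sources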

[2] = Restrictive medium S. cerevisiae growth inhibition, OD615, pilot screen of yeast lifespan reduction project, restrictive growth control (AID 706;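 active means growth inhibition above a set limit, 3 SD over mean compound inhibition, in both replicates, cut at about 43% in these data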;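 further: modified DeaD lifespan yeast strain shifted to restrictive glucose medium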); conditions: OD615, 48 h, at 10 µM, active compounds read high
How it was run: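 material = engineered S. cerevisiae DeaD strain | medium = glucose-based CSMM-D restrictive medium | times = 4 h pre-incubation, 48 h exposure at 30 °C | technique = OD615 absorbance reading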

[3] = viability gain of MRP-1-high H69AR cells under doxorubicin, pilot screen, MRP-1 activator project, CellTiter-Glo, duplicate (AID 807;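 active means viability increase at or above a cutoff of the median across tested compounds plus 3 SD, cut at about 8.5% in these data, passing the limit was not always enough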;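 further: compound pretreatment 18-22 h then 72 h combined with doxorubicin; 0% = doxorubicin alone and 100% = vehicle without doxorubicin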); conditions: H69AR viability with doxorubicin, CellTiter-Glo luminescence; at 10 µM; active compounds read high
[4] = growth suppression of beta-catenin knockout HCT116, pilot screen, human colon tumor cells (AID 823;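 active means cell viability at or below a set limit in both duplicate runs, the limit being the all-compound median minus 4 SD, cut at about 23% in these data, passing the limit was not always enough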;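 further: 0% = wells killed by 20 µM Hyamine and 100% = untreated DMSO cell wells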); conditions: CellTiter-Glo, 60 h, at 10 µM, active compounds read low
[5] = growth suppression of PTEN-deleted HCT116, pilot screen, cell-based, HCT116 clonal line, CellTiter-Glo (AID 824;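 active means viability at or below 27.92% in each of two runs, the all-compound median minus 4 SD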;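 further: 0% = 20 µM Hyamine control and 100% = vehicle cell control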); conditions: 60 h, at 10 µM, active compounds read low
[6] = inhibitors of the yeast RAM network, pilot screen, dse1pr::URA3 reporter, 5-FOA selection (AID 869;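 active means inhibition over a set limit, the all-compound mean plus 3 SD, in both replicate runs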;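 further: 0% = DMSO wells with no growth and 100% = 10 µM 1-NA-PP1 with full growth; RAM network block rescues cells from 5-FOA so hits raise OD615 growth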); conditions: S. cerevisiae dse1pr::URA3 5-FOA growth, OD615, 2 d; at 10 µM; active compounds read high; strain carries analog-sensitive mutant Cbk1 kinase
[7] = RAM signaling pathway blockade in yeast – S. cerevisiae, Pdr1DBD-CYC8 efflux-inhibited sensitized strain, primary screen (AID 1298);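 further: 0% = DMSO untreated cells without growth and 100% = 10 µM 1-NA-PP1 full growth; higher means more yeast growth rescued from 5-FOA killing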; conditions: S. cerevisiae cbk1-as DSE1-URA3 strain, 5-FOA growth OD615, 2 d; at 50 µM; active compounds read high

Row | SMILES | growth inhibition [1] | growth inhibition [2] | viability increase [3] | viability [4] | viability [5] | inhibition [6] | RAM network inhibition [7]
1 | CC(C)CC(NS(=O)(=O)c1ccc2c(c1)oc(=O)n2C)C(=O)NC1CCCc2ccccc21 (stereo not drawn) | 0.005% | -5.15% | -6.23% | 76.8% | 71.8% | 1.38% | 6.99%
2 | COC(=O)c1ccc(CSc2nc3c(c(=O)n2-c2ccc(F)cc2)SCC3)o1 | -7.83% | -16.6% | -3.02% | 83.7% | 81.3% | 1.3% | 1.52%
3 | O=C(CC1Sc2ncnn2C1=O)Nc1ccc(Br)cc1 (stereo not drawn) | -5.64% | -9.71% | -1.23% | 106% | 100% | 1.93% | 5.71%
4 | CCOC(=O)Nc1ccc2c(c1)N(C(=O)N(CC)CC)c1ccccc1CC2 | -8.36% | -26.2% | -3.07% | 71.6% | 71.3% | 2.9% | 2.11%
5 | COc1ccc(CNC(=O)c2cc(C3CC3)on2)cc1 | -3.07% | 6.49% | -1.95% | 94.3% | 95.5% | -0.84% | -2.3%
6 | CN(C)c1ccc(C2C3C(=O)NC(=O)C3ON2c2ccc(Cl)cc2)cc1 (stereo not drawn) | -0.19% | 2.37% | -0.83% | 102% | 98.6% | 0.735% | 4.07%
7 | C=CCc1ccccc1OCC(O)CN1CCN(c2ccccc2OC)CC1 (stereo not drawn) | -21.5% | -25% | -4.59% | 56.3% | 63.5% | 1.39% | 4.75%
8 | Cc1nn(-c2ccccc2)c2c1C(c1ccccc1)C(C#N)=C(N)O2 (stereo not drawn) | -13.1% | -12.2% | -2.62% | 91.3% | 87.8% | 2.24% | 10.5%
9 | N#Cc1nc(COc2ccccc2)oc1N1CCCCC1 | -9.45% | 10.3% | 2.53% | 87.5% | 88.9% | 0.495% | -1.83%
10 | Cc1csc2ncc(C(=O)NCc3ccccn3)c(=O)n12 | -10.9% | 3.67% | -0.65% | 100% | 96.7% | 1.58% | 1.6%
11 | COc1cc(C2C(C(N)=O)=C(C)Nc3nc(CCCO)nn32)cc(OC)c1OC (stereo not drawn) | -3.16% | -9.14% | -0.36% | 101% | 95% | 0.785% | 0.15%
12 | CCOCCCNC(=O)CN1C(=O)CSc2ccccc21 | -18.9% | -6.29% | -0.22% | 101% | 98.9% | 1.49% | 2.6%
13 | Cc1ccc2sc(NC(=O)CN3C(=O)CCC3=O)nc2c1C | -10.4% | -12.7% | 2.23% | 114% | 109% | 0.805% | 2.15%
14 | CC(NC(=O)c1cccnc1)C(c1cccs1)N1CCN(C)CC1 (stereo not drawn) | -4.91% | 5.15% | 0.3% | 98.2% | 95% | 0.955% | 4.79%
15 | O=C(CCNS(=O)(=O)c1cccc2nsnc12)NCCc1ccccc1 | 3.27% | -1.99% | -1.34% | 105% | 97.6% | 0.11% | 1.2%
16 | COC(=O)N1CC(C)N(C(=O)OC)CC1C (stereo not drawn) | -8.79% | 3.85% | -2.14% | 95.2% | 95.6% | 0.745% | 6.61%
17 | COc1nc(Nc2ccc3c(c2)OCO3)nc(OC)n1 | -22% | -10.4% | -2.8% | 102% | 93.6% | 3.51% | 4.7%
18 | O=C(NCC1CCCO1)C1CC(=O)N(c2ccc(F)c(Cl)c2)C1 (stereo not drawn) | -7.27% | -1.83% | -1.68% | 86.7% | 94.1% | 1.5% | 5.33%
19 | O=C(Cn1ncc2c1-c1ccccc1OC2)N(Cc1ccco1)C1CCCCC1 | 0.715% | -5.62% | -2.69% | 78.5% | 74.9% | 2.08% | 3.96%
20 | CCOc1ccc(C(=O)NCc2ccncc2)cc1OCC | 8.96% | 7.73% | -0.92% | 92.9% | 90% | 2.33% | 0.83%
21 | Cc1ccc(N2CC(c3nc4ccccc4n3C)CC2=O)cc1C (stereo not drawn) | -4.58% | -2.28% | -1.22% | 103% | 105% | 0.94% | 3.07%
22 | Cc1ccc(Sc2oc(/C=N/n3cnnc3)cc2Br)cc1 | 0.63% | 4.41% | -7% | 6.77% (active) | 6.87% (active) | 1.4% | 3.27%
23 | CCCOc1ccccc1C1NC(=O)NC(C)=C1C(=O)OCCOC(C)C (stereo not drawn) | -12.9% | -13.2% | -2.17% | 89.5% | 91.4% | 0.325% | 5.61%
24 | O=C(Cn1cc2c(n1)CCCC2)N1CCCc2ccccc21 | 1.09% | 4.04% | -1.6% | 98.6% | 100% | 0.85% | 1.48%
25 | Cc1cc(N2CCCc3ccccc32)n2ncnc2n1 | -2.53% | -1.67% | -1.21% | 97.9% | 105% | 0.97% | 0.93%

Row | SMILES | growth inhibition [1] | growth inhibition [2] | viability increase [3] | viability [4] | viability [5] | inhibition [6] | RAM network inhibition [7]
26 | CCN1CCN(CC(=O)Nc2cccc(C)c2C)C(=O)C1=O | -3.54% | -7.93% | -0.73% | 99% | 90.9% | 2.46% | 2.6%
27 | Cc1onc(-c2ccccc2Cl)c1C(=O)NC1CCS(=O)(=O)C1 (stereo not drawn) | -10% | 1.32% | 1.32% | 103% | 106% | 2.96% | 3.02%
28 | Cc1cc(C)n2nc(C(=O)Oc3ccc4c(c3)OCO4)nc2n1 | -3.75% | -24% | -1.75% | 99% | 104% | 1.7% | 3.06%
29 | O=C(CSCCNS(=O)(=O)c1ccccc1)Nc1ccccc1 | -6.82% | -4.2% | -2.84% | 91% | 91.6% | 1.77% | 0.37%
30 | Cn1cccc1Cc1nnc(SCC(=O)NCCc2ccccc2)n1-c1ccc(F)cc1 | -6.41% | 5.7% | -2.38% | 93.7% | 93.3% | 2.35% | 5.42%
31 | CCOC(=O)c1ccc(NC(=O)NS(=O)(=O)c2ccc(C)cc2)cc1 | -7.83% | -3.95% | -1.46% | 105% | 94% | 3.13% | 6.08%
32 | CCNc1nc(C)nc2c1oc1ccccc12 | -8.28% | -30.6% | 0.92% | 101% | 89.5% | 1.81% | 3.64%
33 | CCCCN=C(C)c1c(O)c2ccccc2oc1=O | -2.92% | 5.07% | -1.49% | 102% | 95.9% | 0.01% | -2%
34 | O=C(CSCC(=O)N1CCOCC1)Nc1ccccc1 | -11.4% | -8.24% | -0.42% | 97.2% | 97.8% | 0.42% | 2.75%
35 | CC(C)OCCCNC(=O)c1cc2c(=O)n(C)c3ccccc3c2n1C | 0.55% | -0.705% | -2.09% | 103% | 97% | 0.185% | 3.23%
36 | Cc1cccc(N=C(N2CCOCC2)P(=O)(N2CCOCC2)N2CCOCC2)c1 | -24.7% | -23.4% | -0.69% | 98.1% | 92.6% | 3.29% | 5.26%
37 | COc1ccc(C(=O)c2coc3ccc(O)c(CN4CCOCC4)c23)cc1 | -5.46% | -12% | -4.42% | 77.2% | 80.3% | 1.79% | -1.13%
38 | c1ccc(-c2cnc(-c3cccnc3)o2)cc1 | 0.08% | 7.29% | -4.72% | 95.5% | 94.4% | 2.12% | 1.68%
39 | COc1cccc(NC(=O)CN2C(=O)COc3ccc(Cl)cc32)c1 | -12.2% | -17.7% | -0.8% | 90% | 84.7% | 0.405% | 0.31%
40 | C=CCOC(=O)C1=C(C)NC(=O)NC1c1ccc(OC(=O)c2ccco2)c(OC)c1 (stereo not drawn) | -6.37% | -18.3% | -0.16% | 93.6% | 96.4% | 0.145% | 2.71%
41 | CCc1ccc(Cn2nnc(C(=O)Nc3cccc(C)c3)c2N)cc1 | -7.21% | -2.92% | -0.67% | 102% | 95.9% | 3.39% | 8.18%
42 | CCN(CC)CCNC(=O)c1cn(CC)c2ccc(S(=O)(=O)N(C)C)cc2c1=O | 0.365% | 8.34% | -1.41% | 106% | 101% | 2.2% | 2.04%
43 | Cc1cc(C(=O)N2CCN(Cc3ccc4c(c3)OCO4)CC2)on1 | -6.71% | -10.4% | 0.9% | 97.2% | 105% | 1.79% | 2.8%
44 | CCOC(=O)c1cnn(CC2CCCCC2)c1N | 0.805% | 1.77% | -0.78% | 92.4% | 94.4% | 0.96% | -0.52%
45 | CC(=O)N1CCC(N(CCN2CCOCC2)C(=O)Nc2ccc(Cl)c(Cl)c2)CC1 | -8.97% | -0.8% | -1.49% | 97% | 95.6% | 2.5% | 1.45%
46 | CCOC(=O)CSC1=C(C#N)C(c2ccc(C)s2)CC(=O)N1 (stereo not drawn) | -9.3% | -13.3% | -5.84% | 15.9% (active) | 16% (active) | 1.54% | 0.22%
47 | Brc1ccc(C2Nc3cccc4cccc(c34)N2)o1 | -13.8% | -9.64% | -0.34% | 85.9% | 92.5% | 2.66% | 1.71%
48 | Cc1ccccc1C(=O)Nc1ccc2nc3n(c(=O)c2c1)CCC3 | -2.17% | 0.31% | 0.79% | 106% | 104% | 0.085% | 4.34%
49 | CC(=O)c1cccc(NC(=O)C2CCCC2)c1 | -9.02% | -23.5% | -0.26% | 102% | 95.4% | 1.08% | -2.18%
